Assay outcomes deposited in PubChem by several laboratories.
This is a sample that favours compounds with a hit; in the whole collection about 1.8% have one here.
Rev-erbA mod = modulators of human Rev-erb alpha DNA binding; Rev-erbα–FITC-DNA binding, fluorescence polarization, 90 min; activity, % at 10 µM; AID 1259318; 370,000 tested, 0.79% active; P20393;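 active = activity above about 14%, limit read from the data; passing the limit was not always enough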;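 also: 0% = DMSO wells with 35 nM protein and 100% = DMSO wells with 750 nM protein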
Tb MetRS inh = Trypanosoma brucei MetRS inhibition. inhibition, % at 11.9 µM. 360,000 tested, 0.4% active. purified T. brucei MetRS, ATP depletion, Kinase-Glo luminescence;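 active = inhibition above a per-plate cutoff of the control wells' mean inhibition plus 3 SD, cut at about 5.5% in these data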;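 also: 0% = DMSO wells median and 100% = median of wells with control inhibitor compound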
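System: purified T. brucei MetRS enzyme / Detection: Kinase-Glo luciferase luminescence reporting remaining unconsumed ATP / Medium: HEPES buffer with MgCl2, KCl, DTT, spermine, BSA, pyrophosphatase / Replication: singlicate, one well per compound / Evaluation: percent inhibition relative to median high and low control wells / Schedule: 2 h aminoacylation at 25 °C after 15 min preincubation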
PG9 Ab binder = binds the HIV-1 gp120 antibody PG9. AID 624416. inhibition, % at 6.7 µM. 360,000 tested, 0.43% active. TR-FRET gp120-PG9 antibody binding; in the data active = inhibition above about 8.5%
Rin1 Abl inh = blocks binding of human Rin1 to Abl. inhibition, % at 7.35 µM. TR-FRET Rin1/Abl binding, biochemical. P00519+Q13671. 360,000 tested, 0.4% active; in the data active = inhibition above about 5%, passing the limit was not always enough
Tb MetRS conf = Trypanosoma brucei MetRS inhibition confirmed; shares compounds with Tb MetRS inh; T. brucei MetRS enzyme, luminescence (ATP depletion); inhibition, % at 11.9 µM; 1,400 tested, 93% active; AID 624412; in the data active = inhibition above about 7%
Jurkat cytotox = Jurkat T cell cytotoxicity for MetRS hits. shares compounds with Tb MetRS inh. Jurkat cells viability, ATP luminescence. inhibition, % at 8.3 µM. 1,400 tested, 12% active. AID 624413; in the data active = inhibition above about 15%;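 also: 0% = vehicle and 100% = reference inhibitor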
TbMetRS FP orth = inhibits T. brucei methionyl tRNA synthetase in orthogonal FP test; shares compounds with Tb MetRS inh; AID 651607; 1,400 tested, 44% active; inhibition, % at 11.9 µM; purified T. brucei MetRS, fluorescence polarization; in the data active = inhibition above about 17%;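 also: 0% = vehicle wells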
Starred values were filed as active, the others as inactive; . = not tested or not shown.

SMILES | Rev-erbA mod | Tb MetRS inh | PG9 Ab binder | Rin1 Abl inh | Tb MetRS conf | Jurkat cytotox | TbMetRS FP orth
COC(=O)CN1C(=S)N(c2ccc(Cl)cc2)C(=O)C1CC(=O)Nc1ccc(Cl)cc1 (configuration not stated) | -4 | 24* | 0 | -1 | 39* | 3 | 38*
O=C(c1ccco1)N1CCN(C(=O)c2ccc(COc3ccc(Cl)cc3Cl)o2)CC1 | 1 | 5.9* | -1 | 0 | 16* | 2 | 13
CCN(CC(=O)NCc1ccc(Cl)cc1)C(=O)CCc1ccccc1O | 0 | 37* | 0 | 3 | 67* | 3 | 33*
CCc1nccn1CCC(=O)N1CCCC(Nc2ccc(F)cc2)C1 (configuration not stated) | -1 | 0 | -1 | 2 | . | . | .
O=C(O)c1ccc(N2CCN(Cc3ccc4c(c3)OCO4)CC2)c([N+](=O)[O-])c1 | -6 | 7.0* | 0 | 0 | 16* | 0 | 9
COc1ccc(OC)c(C2C(C#N)=C(N)Oc3cc(C)[nH]c(=O)c32)c1 (configuration not stated) | 0 | 13* | 0 | 0 | 4 | -4 | 0
O=C(Nc1cnccn1)c1ccc(Cl)cc1 | 7 | 0 | -3 | 4 | . | . | .
OC(COc1ccc(Cl)cc1Cl)Cn1ccnc1 (configuration not stated) | 1 | 6.0* | -1 | 5 | 14* | -1 | 4
CC(=O)N1c2ccccc2S(=O)(=O)c2ccccc21 | 5 | 0 | -1 | 3 | . | . | .
O=C(NCc1ccccc1Cl)O[C@H]1CC[C@@]23CCCN2C(=O)CCC[C@H]3C1 | -3 | . | . | . | . | . | .
O=C(CN1C(=O)C2CCCCC2C1=O)Nc1ccc(OC(F)F)c(Cl)c1 (configuration not stated) | 5 | 2 | -2 | 3 | . | . | .
Oc1ccc(/C=N/Nc2ccnc3cc(Cl)ccc23)c(O)c1 | -21 | 14* | -3 | -3 | 22* | 55* | 47*
FC(F)(F)c1ccc(Cn2ccc3ccc(-c4ccc5ccn(Cc6ccccc6)c5c4)cc32)cc1 | 4 | . | . | . | . | . | .
COCCC1CCCCN1C(=O)c1cc(COc2cccc(C(C)=O)c2)on1 (configuration not stated) | -1 | 0 | -1 | 0 | . | . | .
C[C@@H]1C=C(C(=O)NCc2nc3ccccc3[nH]2)O[C@H](OCc2ccc(CO)cc2)C1 | 1 | 69* | 0 | 5 | 96* | 6 | 72*
Nc1ccc(C(=O)OCc2nc3c(ccc4ccccc43)[nH]2)cc1 | 0 | 7.1* | -1 | -2 | 10* | 20* | 11
CC(C)[C@H]1/C(=C/C2CC2)N2C(=O)C[C@@H](c3ccccc3)N=C2N1Cc1ccc2c(c1)OCO2 | 11 | . | . | . | . | . | .
CC1(N=Cc2cc(Cl)ccc2O)COP(=O)(NC2CCCC2)OC1 (configuration not stated) | 1 | 0 | 0 | 6 | . | . | .
O=C(CSc1nc2ccccc2[nH]1)Nc1ccc(F)c(F)c1 | -3 | 36* | 0 | 0 | 51* | 0 | 26*
O=C(CNC(=O)c1ccc(Br)o1)NCc1ccc(Cl)cc1Cl | 8 | 18* | 0 | 2 | 45* | -3 | 15
O=C(CNS(=O)(=O)c1ccccc1)OCC(=O)c1ccccc1Cl | 4 | 0 | 1 | 1 | . | . | .
Cc1ccc2nc(/C(C#N)=C\c3cc(O)ccc3[N+](=O)[O-])[nH]c2c1 | -7 | 14* | -3 | 4 | 38* | -7 | 9
C(=N\Nc1nc2ccccc2[nH]1)/c1cccc2nccnc12 | 5 | 5.9* | -8 | 0 | 9.9* | 96* | 25*
Clc1ccc2nc(C3CCN(Cc4ccccc4)CC3)[nH]c2c1 | 0 | 11* | -2 | 8 | 9.8* | 4 | 4
O=C(NCc1ccccc1)C1Cc2c(-c3cccc(F)c3)ccnc2O1 (configuration not stated) | 1 | 0 | 2 | 0 | . | . | .
SMILES | Rev-erbA mod | Tb MetRS inh | PG9 Ab binder | Rin1 Abl inh | Tb MetRS conf | Jurkat cytotox | TbMetRS FP orth
O=C(Cc1ccc(Cl)cc1)NC(=S)Nc1ccccc1N1CCOCC1 | -1 | 0 | -1 | 2 | . | . | .
COC(=O)CN1C(=S)N(c2ccc(Cl)cc2)C(=O)C1CC(=O)Nc1ccc(F)cc1 (configuration not stated) | 4 | 1 | -4 | 0 | . | . | .
COc1ccc(C(CNC(=O)c2ccc(S(=O)(=O)Nc3cccc(C)c3C)cc2)N2CCOCC2)cc1 (configuration not stated) | 2 | 0 | -2 | 2 | . | . | .
CCOC(=O)N1CCN(C(=O)C[C@H]2C[C@@]3(C(=O)OC)C(=C[C@H](C(C)(C)C)O[C@@H]3C)N(CCc3ccc(OC)c(OC)c3)C2=O)CC1 | 0 | . | . | . | . | . | .
COC(=O)c1ccc(-n2cncn2)c([N+](=O)[O-])c1 | 3 | 16* | -3 | -2 | 35* | -5 | 6
NC(=O)[C@@H]1CCCNc2c(I)cc([N+](=O)[O-])cc2C(=O)N[C@@H](CCC(=O)O)C(=O)N[C@@H](CO)C(=O)N1 | . | 0 | . | -6 | . | . | .
O=C(CCCOc1ccc(Cl)cc1Cl)NCCCn1ccnc1 | 3 | 6.5* | -2 | -3 | 18* | -7 | 11
Cc1ccc(OCC(=O)NNC(=O)c2ccc(-n3cncn3)c([N+](=O)[O-])c2)cc1 | -8 | 16* | -1 | 3 | 41* | -4 | 17*
CNC(=O)c1ccc(NC(=O)CCNC(=O)Nc2ccccc2)cc1 | -1 | 0 | 1 | -2 | . | . | .
Cc1cccc(CSCCNC(=O)Nc2ccccc2)c1 | 0 | 15* | 0 | -1 | 24* | -5 | 14
O=C(NC1CCCCN(Cc2cccc(Cl)c2)C1=O)C1CCCCC1 (configuration not stated) | 5 | . | . | . | . | . | .
O=C(CN1CCN(Cc2ccc3c(c2)OCO3)CC1)c1c[nH]c2ccccc12 | 5 | 14* | -5 | 0 | 27* | -3 | 9
Cc1[nH]c2ccccc2c1C(=O)C(=O)N1CCN(c2ccccc2)CC1 | 1 | 12* | -2 | -6 | 19* | -12 | 10
O=C(Nc1ccccc1)Nc1cc(S(=O)(=O)N2CCOCC2)ccc1N1CCCC1 | 2 | 8.5* | -2 | -3 | 20* | 3 | 12
O=C(COc1nsnc1N1CCOCC1)Nc1ccc(Br)cc1 | -4 | 20* | -1 | 0 | 43* | 1 | 25*
N=c1sccn1CC(=O)NCCc1ccc(Cl)cc1Cl | 2 | 16* | 0 | 4 | 42* | -5 | 10
Cc1cc(=O)[nH]c(N/N=C/c2c(C)nn(-c3ccc(F)cc3)c2Cl)n1 | 6 | 0 | -2 | -1 | . | . | .
O=c1c(Cc2ccc(Cl)cc2Cl)c(O)ccn1Cc1ccncc1 | -8 | 27* | 0 | 0 | 39* | -2 | 27*
CCOC(=O)[C@]12CCCC3=C1N(CCC3)C(=O)[C@@H](CC(=O)NCc1ccc(OC)c(OC)c1)C2 | 1 | . | . | . | . | . | .
CCN(CC)C(=O)c1nc[nH]c1C(=O)N1CCN(c2ccccc2)CC1 | 1 | 0 | -1 | -1 | . | . | .
COC(=O)[C@]12C(=O)NC[C@H](CN1c1ccc(C(F)(F)F)cc1)N2C | 5 | 0 | -3 | 8 | . | . | .
COc1cc(OC)cc(C(=O)NNC(=O)c2ccc(-n3cncn3)c([N+](=O)[O-])c2)c1 | 1 | 6.0* | -2 | -18 | 31* | 3 | 17*
O=C(CCc1ccc(S(=O)(=O)N2CCOCC2)cc1)N/N=C/c1ccc(F)cc1F | 3 | 0 | -1 | 3 | . | . | .
